Test results as given in article PMC3791465 (Nature Communications, 2013).
Each block holds one compound with its values, some of them ahead of it.

Key:
MCF-7 cells = assay: Cell cycle assay by flow cytometry, MCF-7; type: cell-based, human; details: MCF-7, 24 h
[1] = tested on: ERE within intron 1 of the BIG3 gene; assay: ChIP on intronic ERE of BIG3; type: cell-based, human; details: MCF-7
[2] = tested on: ERα / PHB2 chromatin-remodelling complexes; assay: Co-immunoprecipitation of chromatin-remodelling complexes in nuclear fractions; type: cell-based, human; details: MCF-7 and KPL-3C cells, 24 h, E2 present
How it was run: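 Lysed in 0.1% NP-40 buffer, precleared with normal IgG/Protein G Sepharose 3 h at 4 °C, then incubated with anti-ERα or anti-PHB2 (5 μg) 12 h at 4 °C. Complexes captured on Protein G 1 h, washed three times, resolved by SDS–PAGE and immunoblotted.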

Akt (S473) = assay: Immunoblot of Akt; type: cell-based, human; details: MCF-7 and KPL-3C cells, E2-stimulated
How it was run: (§1)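 Blots were run on nitrocellulose, blocked in 4% BlockAce for 1 h, probed with HRP secondary for 1 h and developed by ECL. Phospho-levels were quantified by densitometry. Representative of four independent experiments.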

[3] = tested on: ERα (S104/S106, S118, S167, S305 and Y537); assay: Immunoblot of ERα phosphorylation; type: cell-based, human; details: MCF-7 and KPL-3C cells, at least 24 h
How it was run: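 Blots were on nitrocellulose with HRP secondary and ECL detection. Site-specific ERα phosphorylation was quantified by densitometry and expressed as fold over untreated cells at 0 h. Mean±s.e.m.; experiments were run more than three times in triplicate.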

p42/44 MAPK (T202/Y204) = assay: Immunoblot of p42/44 MAPK; type: cell-based, human; details: MCF-7 and KPL-3C cells, E2-stimulated
How it was run: as §1

[4] = tested on: MCF-7 xenograft in BALB/c nude mice; assay: MCF-7 orthotopic xenograft tumour growth; type: in vivo, mouse; details: daily 6 μg per day E2, MCF-7
[5] = tested on: ERE motif within intron 1 of the BIG3 gene; assay: Luciferase assay, intronic ERE of BIG3; type: cell-based, human; details: MCF-7
BIG3 expression = BIG3 expression in MCF-7 cells; type: cell-based, human
[6] = tested on: Akt, p42/44 MAPK and ERα phosphorylation; assay: Immunoblot of phosphorylation in TAM-R MCF-7 and T47D cells; type: cell-based, human; details: tamoxifen alone or tamoxifen and E2
How it was run: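 Proteins separated, blotted to nitrocellulose, blocked 1 h, probed, then HRP secondary 1 h and ECL. Akt, p42/44 MAPK and ERα phosphorylation quantified by densitometry; experiments repeated more than three times in triplicate.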

SRC-1 binding/recruitment to ERα [2]: recruited SRC-1 to ERα
luciferase activity, intronic ERE from BIG3 [5]: robust luciferase activity
SMILES: C[C@]12CC[C@@H]3c4ccc(O)cc4CC[C@H]3[C@@H]1CC[C@@H]2O [E2, 17-estradiol]
apoptotic (sub-G1) cell population (MCF-7 cells): 0.17%
cell cycle distribution (MCF-7 cells): population of cells in the G2/M phase increased
recruitment to intronic ERE of BIG3 [1]: recruitment of ERα and the co-activator SRC-1 was observed
Akt (S473) phosphorylation (Akt (S473)): clearly increased in a time-dependent manner
ERα phosphorylation at five sites [3]: clearly increased in response to E2 stimulation
p42/44 MAPK (T202/Y204) phosphorylation (p42/44 MAPK (T202/Y204)): clearly increased in a time-dependent manner
E2-induced tumour growth by E2 alone [4]: induced time-dependent growth of KPL-3C and MCF-7 tumours
BIG3 expression after E2 (BIG3 expression): significantly upregulated in MCF-7 cells in a time-dependent manner

SMILES: CC/C(=C(\c1ccccc1)c1ccc(OCCN(C)C)cc1)c1ccccc1 [tamoxifen]
apoptotic (sub-G1) cell population (MCF-7 cells): 0.91%
cell cycle distribution (MCF-7 cells): population in the G1 phase increased
phosphorylation of Akt, p42/44 MAPK and ERα in TAM-R cells [6]: enhanced in response to tamoxifen alone
BIG3 expression after tamoxifen (BIG3 expression; real-time PCR and immunoblot): significant reduction in BIG3 expression at both the transcriptional and protein levels in a dose-dependent manner
